In ChEMBL document CHEMBL4138245, “Design and synthesis of novel quinacrine-[1,3]-thiazinan-4-one hybrids for their anti-breast cancer activity” (Eur J Med Chem, 2018):
Active and inactive are the calls of the source. No cut-off for these calls is given here.

How the values were obtained:
MDA-MB-468 = experiment: Antiproliferative activity against human MDA-MB-468 cells after 48 hrs by SRB assay; assay type: functional, cell-based; settings: MDA-MB-468, 48 h
How it was run: (§1)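 SRB assay: 5,000-10,000 cells/well plated, 24 h at 37 °C/5% CO2 before drug; seven concentrations from 100 μM down (two- to ten-fold serial dilutions, DMSO ≤0.1% final) for 48 h; TCA fixation (10% final, 60 min, 4 °C), 0.4% SRB in 1% acetic acid, solubilized in 10 mM Tris base, absorbance 515-564 nm; growth = (Ti−Tz)/(C−Tz)×100; IC50 from sigmoidal variable-slope fit; triplicates, ≥2 independent experiments.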

MDA-MB-231 = experiment: Antiproliferative activity against human MDA-MB-231 cells after 48 hrs by SRB assay; assay type: functional, cell-based; settings: MDA-MB-231, 48 h; how it was run: as §1
MCF7 [1] = experiment: Antiproliferative activity against human MCF7 cells after 48 hrs by SRB assay; assay type: functional, cell-based; settings: MCF7, 48 h; how it was run: as §1
184B5 = experiment: Antiproliferative activity against human 184B5 cells after 48 hrs by SRB assay; assay type: cell-based; settings: 184B5, 48 h; how it was run: as §1
MCF7 [2] = experiment: Anticlonogenic activity against human MCF7 cells at 0.39 to 1.5 uM after 12 hrs by crystal violet staining based assay; assay type: functional, cell-based
How it was run: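 Clonogenic assay: 1000 cells/well seeded, treated after overnight attachment for 12 h, then medium replaced and cells grown until control colonies were large enough; colonies stained with crystal violet.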

Structure (SMILES): COc1ccc2nc3cc(Cl)ccc3c(NCCCN3C(=O)CCSC3c3ccc(N(C)C)cc3)c2c1 (configuration not stated)
- IC50 (MDA-MB-468): 3.56 µM
- IC50 (MDA-MB-231): 2.63 µM
- IC50 (MCF7 [1]): 3.09 µM
- IC50 (184B5): 13.2 µM

Structure (SMILES): COc1ccc2nc3cc(Cl)ccc3c(NCCCN3C(=O)CCSC3c3ccc([N+](=O)[O-])cc3)c2c1 (configuration not stated)
- IC50 (MDA-MB-468): 9.41 µM
- IC50 (MDA-MB-231): 4.68 µM
- IC50 (MCF7 [1]): 7.04 µM
- IC50 (184B5): 19.5 µM

Structure (SMILES): COc1ccc2nc3cc(Cl)ccc3c(NCCCN3C(=O)CCSC3C3CCCCC3)c2c1 (configuration not stated)
- IC50 (MDA-MB-468): 5.25 µM
- IC50 (MDA-MB-231): 5.85 µM
- IC50 (MCF7 [1]): 5.05 µM
- IC50 (184B5): 7.71 µM

Structure (SMILES): COc1ccc2nc3cc(Cl)ccc3c(NCCCN3C(=O)CCSC3c3ccccc3Cl)c2c1 (configuration not stated)
- IC50 (MDA-MB-468): 19.9 µM
- IC50 (MDA-MB-231): 10.8 µM
- IC50 (MCF7 [1]): 15.3 µM
- IC50 (184B5): 69.6 µM

Structure (SMILES): COc1ccc2nc3cc(Cl)ccc3c(NCCCN3C(=O)CCSC3c3ccccc3)c2c1 (configuration not stated)
- IC50 (MDA-MB-468): 4.72 µM
- IC50 (MDA-MB-231): 4.07 µM
- IC50 (MCF7 [1]): 4.79 µM
- IC50 (184B5): 9.32 µM

Structure (SMILES): COc1ccc2nc3cc(Cl)ccc3c(NCCCN3C(=O)CCSC3c3c(F)cccc3Cl)c2c1 (configuration not stated)
- IC50 (MDA-MB-468): 5.19 µM
- IC50 (MDA-MB-231): 3.44 µM
- IC50 (MCF7 [1]): 4.31 µM
- IC50 (184B5): 3.1 µM

Structure (SMILES): COc1ccc2nc3cc(Cl)ccc3c(NCCCN3C(=O)CCSC3c3ccccc3F)c2c1 (configuration not stated)
- IC50 (MDA-MB-468): 2.68 µM
- IC50 (MDA-MB-231): 4.11 µM
- IC50 (MCF7 [1]): 2.29 µM
- IC50 (184B5): 35.6 µM

Structure (SMILES): COc1ccc2nc3cc(Cl)ccc3c(NCCCN3C(=O)CCSC3c3ccccc3Br)c2c1 (configuration not stated)
- IC50 (MDA-MB-468): 38.6 µM
- IC50 (MDA-MB-231): 40.1 µM
- IC50 (MCF7 [1]): 39.3 µM
- IC50 (184B5): 15.6 µM

Structure (SMILES): COc1ccc2nc3cc(Cl)ccc3c(NCCCN3C(=O)CCSC3c3c(F)cccc3F)c2c1 (configuration not stated)
- IC50 (MDA-MB-468): 3.2 µM
- IC50 (MDA-MB-231): 4.41 µM
- IC50 (MCF7 [1]): 3.81 µM
- IC50 (184B5): 29.3 µM

Structure (SMILES): COc1ccc2nc3cc(Cl)ccc3c(NCCCN3C(=O)CCSC3c3ccnc4ccccc34)c2c1 (configuration not stated)
- IC50 (MDA-MB-468): 10.4 µM
- IC50 (MDA-MB-231): 7.48 µM
- IC50 (MCF7 [1]): 8.94 µM
- IC50 (184B5): 27.1 µM

Structure (SMILES): COc1ccc2nc3cc(Cl)ccc3c(NCCCN3C(=O)CCSC3c3ccc(F)cc3)c2c1 (configuration not stated)
- IC50 (MDA-MB-468): 4.58 µM
- IC50 (MDA-MB-231): 5.36 µM
- IC50 (MCF7 [1]): 4.97 µM
- IC50 (184B5): 28.2 µM

Structure (SMILES): COc1ccc2nc3cc(Cl)ccc3c(NCCCN3C(=O)CCSC3c3ccc(C)cc3)c2c1 (configuration not stated)
- IC50 (MDA-MB-468): 6.97 µM
- IC50 (MDA-MB-231): 4.87 µM
- IC50 (MCF7 [1]): 5.52 µM
- IC50 (184B5): 5.66 µM

Structure (SMILES): CCN(CC)CCCC(C)Nc1c2ccc(Cl)cc2nc2ccc(OC)cc12 (configuration not stated) [QUINACRINE]
- IC50 (MDA-MB-468): 3.96 µM
- IC50 (MDA-MB-231): 3.25 µM
- IC50 (MCF7 [1]): 4.19 µM
- IC50 (184B5): 4.96 µM
- Activity (MCF7 [2]): Active

Structure (SMILES): COc1ccc2nc3cc(Cl)ccc3c(NCCCN3C(=O)CCSC3c3ccc(N(c4ccccc4)c4ccccc4)cc3)c2c1 (configuration not stated)
- IC50 (MDA-MB-468): 1.68 µM
- IC50 (MDA-MB-231): 3.32 µM
- IC50 (MCF7 [1]): 1.85 µM
- IC50 (184B5): 3.11 µM

Structure (SMILES): COc1ccc2nc3cc(Cl)ccc3c(NCCCN3C(=O)CCSC3c3ccccc3[N+](=O)[O-])c2c1 (configuration not stated)
- IC50 (MDA-MB-468): 1.21 µM
- IC50 (MDA-MB-231): 0.77 µM
- IC50 (MCF7 [1]): 0.99 µM
- IC50 (184B5): 1.83 µM

Structure (SMILES): COc1ccc2nc3cc(Cl)ccc3c(NCCCN3C(=O)CCSC3c3c(Cl)cccc3Cl)c2c1 (configuration not stated)
- IC50 (MDA-MB-468): 1.29 µM
- IC50 (MDA-MB-231): 7.54 µM
- IC50 (MCF7 [1]): 4.41 µM
- IC50 (184B5): 3.84 µM

Structure (SMILES): COc1ccc2nc3cc(Cl)ccc3c(NCCCN3C(=O)CCSC3c3ccc(Cl)cc3)c2c1 (configuration not stated)
- IC50 (MDA-MB-468): 4.43 µM
- IC50 (MDA-MB-231): 3.53 µM
- IC50 (MCF7 [1]): 3.4 µM
- IC50 (184B5): 5.02 µM

Structure (SMILES): COc1ccc2nc3cc(Cl)ccc3c(NCCCN3C(=O)CCSC3c3ccc(Br)cc3)c2c1 (configuration not stated)
- IC50 (MDA-MB-468): 25.5 µM
- IC50 (MDA-MB-231): 37.1 µM
- IC50 (MCF7 [1]): 31.3 µM
- IC50 (184B5): 35.8 µM

Structure (SMILES): COc1ccc2nc3cc(Cl)ccc3c(NCCCN3C(=O)CCSC3c3ccncc3)c2c1 (configuration not stated)
- IC50 (MDA-MB-468): 21.6 µM
- IC50 (MDA-MB-231): 10.8 µM
- IC50 (MCF7 [1]): 16.2 µM
- IC50 (184B5): 14.6 µM

Structure (SMILES): COc1ccc2nc3cc(Cl)ccc3c(NCCCN3C(=O)CCSC3c3ccc(F)cc3F)c2c1 (configuration not stated)
- IC50 (MDA-MB-468): 3.79 µM
- IC50 (MDA-MB-231): 4.54 µM
- IC50 (MCF7 [1]): 3.39 µM
- IC50 (184B5): 5.08 µM

Structure (SMILES): CCN(CC)CCCC(C)Nc1ccnc2cc(Cl)ccc12 (configuration not stated) [CHLOROQUINE PHOSPHATE]
- IC50 (MDA-MB-468): 28.6 µM
- IC50 (MDA-MB-231): 22.5 µM
- IC50 (MCF7 [1]): 38.4 µM
- IC50 (184B5): 76.1 µM

Structure (SMILES): COc1ccc2nc3cc(Cl)ccc3c(NCCCN3C(=O)CCSC3c3ccc[nH]3)c2c1 (configuration not stated)
- IC50 (MDA-MB-468): 4.87 µM
- IC50 (MDA-MB-231): 4.56 µM
- IC50 (MCF7 [1]): 1.66 µM
- IC50 (184B5): 12.9 µM

Structure (SMILES): COc1ccc2nc3cc(Cl)ccc3c(NCCCN3C(=O)CCSC3c3ccc(Cl)cc3Cl)c2c1 (configuration not stated)
- IC50 (MDA-MB-468): 3.72 µM
- IC50 (MDA-MB-231): 3.07 µM
- IC50 (MCF7 [1]): 1.85 µM
- IC50 (184B5): 4.28 µM

Structure (SMILES): COc1ccc2nc3cc(Cl)ccc3c(NCCCN3C(=O)CCSC3c3ccco3)c2c1 (configuration not stated)
- IC50 (MDA-MB-468): 3.67 µM
- IC50 (MDA-MB-231): 3.46 µM
- IC50 (MCF7 [1]): 3.57 µM
- IC50 (184B5): 3.6 µM
